Bioassay records deposited in PubChem BioAssay by several laboratories.
ANO1 block – mouse TMEM16A channel inhibition, primary screen; hit rate 1.2% among 310,000; AID 588511; Q8BHY3; HEK293 TMEM16A/YFP iodide influx fluorescence, ionomycin; normalized B-score (activity score, 25-100; higher = stronger inhibition) at 10 µM;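 active means ratio plate-corrected score three or more library SD toward inhibition, starting fluorescence score within five deviations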;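 further: score derived from kinetic fluorescence span divided by baseline fluorescence per well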
Beta apoptosis – beta cell apoptosis inhibition; INS-1E cytokine-induced death, ATP luminescence, 48 h; percent of positive-control rescue, neutral wells zero; hit rate 0.8% among 300,000; AID 435005; protection from apoptosis, % (concentration not given with the values);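 active means Every replicate reaches about 75%, or at least half do and their mean reaches it too, limit read from the data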;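 further: 0% = cytokine-treated negative control wells and 100% = positive control rescue; higher means more ATP so stronger rescue from cytokine killing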
TMEM16A act – mouse TMEM16A channel activation, primary screen | hit rate 0.3% among 340,000 | AID 623877 | B-score at 10 µM | HEK293 TMEM16A/YFP-H148Q/I152L, iodide quench fluorescence; active compounds read low | Q8BHY3;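 active means fluorescence-ratio B-score plate-corrected deviation score at least 3 library SD below zero, with starting fluorescence score within 5 deviations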;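 further: channel opened by trigger with iodide after compound preincubation; score built on the fluorescence ratio of max minus min over baseline; more negative score means more quench and so TMEM16A activation or potentiation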
MC4R antag cAMP – human MC4R antagonism in cAMP assay. P32245. MC4R-expressing cells, MTII-stimulated cAMP, LANCE TR-FRET. inhibition, % at 6.5 µM. hit rate 0.48% among 360,000. AID 540295;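 active means inhibition above its plate's cutoff, the mean of tested wells on that plate plus 3 SD, cut at about 29% in these data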;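 further: 0% = Melanotan II alone and 100% = Melanotan II plus saturating MCL0020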
Target sequence (P32245 whole entry, looked up): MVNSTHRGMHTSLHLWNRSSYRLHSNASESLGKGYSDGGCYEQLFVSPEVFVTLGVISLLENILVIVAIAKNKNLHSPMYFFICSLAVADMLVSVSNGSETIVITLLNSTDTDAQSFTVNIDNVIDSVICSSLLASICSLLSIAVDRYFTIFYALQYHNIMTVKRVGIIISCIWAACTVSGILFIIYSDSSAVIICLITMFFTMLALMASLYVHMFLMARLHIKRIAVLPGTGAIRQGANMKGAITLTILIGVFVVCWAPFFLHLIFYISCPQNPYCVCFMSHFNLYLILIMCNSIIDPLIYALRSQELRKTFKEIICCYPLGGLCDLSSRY
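Test system: U2OS cells stably expressing human melanocortin 4 receptor (MC4R); also added: Melanotan II challenge; compound: 6.5 µM single dose; timing: 30-min compound preincubation, 1-h Melanotan II challenge, 1-h detection, room temperature; signal: Eu-cAMP/anti-cAMP TR-FRET, emission 671 nm; repeats: one well per compound, no replicates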
MC4R barr agon – activates human MC4R beta-arrestin recruitment. U2OS MC4R beta-arrestin complementation, luminescence; percent of melanotan II response, DMSO zero. activation, % at 8.9 µM. hit rate 0.98% among 360,000;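 active means activation above a per-plate cutoff, the mean activation of sample wells on that plate plus 3 SD, cut at about 8% in these data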
CSC inhib – blocks cancer stem cells; cancer stem cell-like cells viability, luminescence; inhibition, % at 7.5 µM; hit rate 1.1% among 300,000; AID 2717; in the data active means inhibition above about 75%; tested in HMLE shEcad cells
TMEM16A reconf – re-confirmation of mouse TMEM16A chloride channel inhibitors. shares compounds with ANO1 block. HEK293 TMEM16A/YFP-H148Q, iodide quench fluorescence; ionomycin added to raise cell calcium. inhibition, % at 10 µM. hit rate 39% among 2,300;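 active means mean duplicate percent inhibition, scaled so buffer wells are 0 and the reference blocker 100, over three buffer SD above buffer mean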
HEK293 Ca mobil – calcium mobilization counter-screen hit for TMEM16A inhibitor series | shares compounds with ANO1 block | TMEM16A/YFP HEK293, Fluo4 calcium mobilization | calcium response (% of ionomycin), % at 10 µM | hit rate 2% among 2,300;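 active means duplicate-averaged calcium signal over 20% of the ionomycin maximum, relative to buffer baseline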;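 further: each well's signal is peak minus trough fluorescence divided by its pre-addition baseline; 0% = buffer wells and 100% = ionomycin wells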
YFP-HEK293 quench – acts in parental YFP-HEK293 cells lacking TMEM16A, counter-screen; shares compounds with ANO1 block; iodide YFP quench, ionomycin; YFP ratio F(max-min)/F0 at 10 µM; 2,300 tested, under 10 active;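 active means yellow fluorescent protein signal ratio exceeding the buffer control mean by over 5 SD of those controls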;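 further: ratio is mean of duplicate wells from kinetic YFP trace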
ClC-1 rat inh – selectivity of TMEM16A inhibitors: inhibition of rat ClC-1 chloride channel | shares compounds with ANO1 block | ratio percent, % at 10 µM | CHO ClC-1-YFP, iodide influx fluorescence quench; iodide control reads 0, buffer control 100 | 2,300 tested, under 10 active | AID 652236;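 active means duplicate-mean ratio percent above the mean of iodide-only control wells, which defines zero, plus 5 of their SD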;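 further: higher percent means stronger block of ClC-1 iodide influx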
An asterisk follows results filed as active; i = inactive; nt = no result shown. Only some compounds are listed: those with a hit (about 3.8% of all), similar ones and a draw of the others.

SMILES	ANO1 block	Beta apoptosis	TMEM16A act	MC4R antag cAMP	MC4R barr agon	CSC inhib	TMEM16A reconf	HEK293 Ca mobil	YFP-HEK293 quench	ClC-1 rat inh
O=C(Nc1nc(-c2cccs2)c(C(=O)C(F)(F)F)s1)c1ccccc1	100*	nt	i	-3	2	37	53%*	i	-1.1	-18
CCC(Sc1nc(C)cc(=O)[nH]1)C(=O)Nc1nc(-c2ccccc2)cs1 (centres undefined)	25*	-1	i	22	0	nt	43%*	i	-1.1	-10
CN1/C(=C\C(=O)c2cccnc2)C(C)(C)c2ccccc21	i	-8	i	13	-2	-8	nt	nt	nt	nt
CCOC(=O)c1cnc2ccc(OC)cc2c1Nc1ccc2c(c1)OCCO2	100*	3	i	19	2	37	i	i	-1.1	-14
Cc1ccc(CNc2ccc([N+](=O)[O-])cc2C(N)=O)cc1	i	-3	i	-1	0	nt	nt	nt	nt	nt
O=C(COC(=O)c1cccc(NC(=O)c2ccco2)c1)c1ccc(Br)cc1	100*	7	i	20	0	9	i	i	-0.93	-10
CC1=CC(C)(C)N(S(=O)(=O)c2ccc(C)cc2)c2ccccc21	100*	nt	i	-18	-3	nt	i	i	-0.94	-16
COc1ccc(-c2csc3ncnc(Sc4nnnn4C)c23)cc1	nt	-18	i	3	-2	52	nt	nt	nt	nt
COc1ccccc1NC(=O)N(C)C[C@@H]1OCc2cnnn2CCCC(=O)N([C@H](C)CO)C[C@H]1C	nt	nt	nt	2	0	nt	nt	nt	nt	nt
NC(=O)CSc1nnc(Cn2c(=O)sc3ccccc32)n1-c1cccc(Cl)c1	25*	-3	i	-2	1	-9	i	i	-1.3	-6
CN1/C(=C\C(=O)c2cncc(Br)c2)C(C)(C)c2ccccc21	i	101*	i	3	-2	0	22%*	i	-0.72	-8
CCOc1c(O)ccc(/C=C2\SC(=S)NC2=O)c1[N+](=O)[O-]	i	-8	i	-11	-3	6	nt	nt	nt	nt
O=C1CCCc2cc3c(cc21)CC1(C3)Cc2cc3c(cc2C1)C(=O)CCC3	25*	nt	i	-6	0	64	20%*	i	-1.2	-10
CCCCCCSc1cc(-c2nc3ccc(Cl)cn3c2NCCCC)ccc1OC	i	38	i	6	0	34	nt	nt	nt	nt
Cn1cc(/C=C/c2cc[n+](C)cc2)c2cc(F)ccc21	i	69	i	-18	1	-8	nt	nt	nt	nt
Cc1ccc(S(=O)(=O)N(C)C)cc1NC(=O)COC(=O)c1ccc2ccccc2n1	nt	nt	i	4	-1	nt	nt	nt	nt	nt
O=C(/C=C/c1cccs1)Nc1cccc(NC(=O)/C=C/c2cccs2)n1	i	19	i	14	0	6	nt	nt	nt	nt
Cc1ccc(S(=O)(=O)N2CCC(=O)N(C(COCc3ccccc3)Cc3ccccc3)CC2)cc1 (centres undefined)	i	10	i	10	-1	1	nt	nt	nt	nt
CC(=O)N1c2ccc(S(=O)(=O)NCc3ccco3)cc2CC1C (centres undefined)	i	4	i	12	-2	7	nt	nt	nt	nt
COc1ccc(-n2nc(C(=O)NCC(=O)NCCc3ccc(OC)c(OC)c3)c3ccccc3c2=O)cc1Cl	25*	1	i	-1	1	23	i	i	-1.3	-4
COC(=O)C1C=CC(OC2OC(COC(C)=O)C(OC(C)=O)C(OC(C)=O)C2OC(C)=O)n2c(=O)n(-c3ccccc3)c(=O)n21 (centres undefined)	nt	nt	i	4	-1	nt	nt	nt	nt	nt
CC(NC(=O)CNC(=O)c1ccccc1Br)c1cccs1 (centres undefined)	nt	nt	i	7	-1	nt	nt	nt	nt	nt
CCOC(=O)N1CCN(C(=O)CSCC(=O)Nc2nc(-c3ccc(-c4ccccc4)cc3)cs2)CC1	100*	89*	i	26	4	33	24%*	i	-0.87	-20
COc1cc(O)cc2c1[C@@H]1Oc3c(ccc(O)c3CC=C(C)C)[C@@H]1CO2	25*	-5	i	18	1	40	30%*	i	-0.96	-10
COc1ccc(CNc2ccc(-c3ccc(OC)cc3)nn2)cc1	100*	-4	i	-3	0	-5	i	i	-0.54	-4
SMILES	ANO1 block	Beta apoptosis	TMEM16A act	MC4R antag cAMP	MC4R barr agon	CSC inhib	TMEM16A reconf	HEK293 Ca mobil	YFP-HEK293 quench	ClC-1 rat inh
COc1cc(/C=N/Nc2ccc(Cl)nn2)cc(OC)c1O	i	4	i	-32	-2	5	nt	nt	nt	nt
O=C(Nc1ccc(Cl)cc1)c1csc(Cc2ccccc2)n1	25*	-6	i	-5	-3	nt	30%*	i	-0.87	-4
O=C(CCC1COc2ccccc2O1)NCc1ccccc1 (centres undefined)	100*	-5	i	14	0	-4	i	i	-1.1	-16
CCC(Oc1ccccc1)C(=O)Nc1nnc(C(F)(F)F)s1 (centres undefined)	100*	nt	i	2	0	13	20%*	i	-0.97	-20
Cc1ccc(-n2nc3c(=O)n(C(C)C(=O)NCCC4=CCCCC4)nc(C)c3c2C)cc1 (centres undefined)	25*	16	i	-2	-2	12	i	i	-1.3	-4
CSc1cccc(CNC(=O)C2CCC(=O)N(CCc3ccccc3)C2)c1 (centres undefined)	nt	nt	nt	5	0	nt	nt	nt	nt	nt
Cc1noc(C)c1S(=O)(=O)NC(=O)C1(C)CCN1C(=O)Cc1ccc(Cl)cc1Cl (centres undefined)	nt	nt	nt	6	-1	nt	nt	nt	nt	nt
CN(c1ccccc1)S(=O)(=O)c1ccc(C(=O)Nc2nnc(-c3ccc(F)cc3)o2)cc1	100*	10	nt	nt	nt	46	18%*	i	-1	-8
COC(=O)c1ccc(CNC(=O)COC(=O)/C=C/c2cccc(OC)c2)cc1	nt	nt	nt	1	0	nt	nt	nt	nt	nt
COCCCNc1oc(/C=C/c2ccccc2)nc1C#N	i	0	i	5	-1	-7	nt	nt	nt	nt
O=C(CCS(=O)(=O)c1ccccc1)N1CCN(c2cccc(C(F)(F)F)c2)CC1	25*	4	i	12	-3	14	i	i	-1.1	-15
